Test results as given in ChEMBL document CHEMBL4619761, “Biosurfactants from Marine Cyanobacteria Collected in Sabah, Malaysia” (J Nat Prod, 2020).
Calls of active or inactive are those of the source. No cut-off for these calls is given here.

Legend:
[1] = Biosurfactant activity assessed as reduction in surface tension of aqueous solution at 10 to 1200 ug/ml by ring method; type: functional
Method in brief: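 Surface tension of aqueous solutions (10−1200 μg/mL) measured by the ring method on a Du Noüy tensiometer with a platinum ring at 25 °C, in triplicate. The instrument was calibrated against pure H2O before each set. CMC was taken from the breakpoint of the surface tension versus log bulk concentration curve.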

[2] = Biosurfactant activity assessed as Critical micelle concentration of compound; type: physicochemical
Amphibalanus amphitrite = assay: Antifouling activity against Amphibalanus amphitrite at 0.88 ug/ml; type: functional, organism-based
[3] = Biosurfactant activity assessed as diameter of clear zone at 10 mg/ml by oil displacement assay; type: functional
Method in brief: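 Oil displacement assay as an indirect measure of surface activity: sample tested at 10 mg/mL and the clear-zone diameter measured. SDS and pluronic F-68 were run at the same concentration for reference.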

MCF7 = assay: Cytotoxicity against human MCF7 cells incubated for 72 hrs by MTT assay; type: functional, cell-based; details: MCF7, 72 h

Row | SMILES | Activity [1] | CMC [2] [mM] | Activity [3] [mm] | IC50 (MCF7) [µg/mL] | other results
1 | CCCCCCCCCCCCCCC/C=C(\C)C(=O)N[C@@H](CO)COC | Active | 0.78 | – | – | Activity (Amphibalanus amphitrite): Active
2 | COC[C@@H](COC(C)=O)N(C)C(=O)CC/C=C/CCCC[C@H](Cl)CCCCCCCCCl | – | – | 90 | > 10 | –
3 | COC[C@@H](CO)N(C)C(=O)CC/C=C/CCCC[C@H](Cl)CCCCCCCCCl | Active | 0.34 | – | – | –
4 | CCCCCCCCC(Cl)CCCC/C=C/CCC(=O)N(C)[C@H](CO)COC (stereo not given in full) | – | – | – | > 10 | –
5 | CCCCCCCCCCCCOS(=O)(=O)[O-].[Na+] | – | – | 84 | – | –
6 | COC[C@@H](COC(C)=O)N(C)C(=O)CC/C=C/CCCCC(Cl)CCCCCCCC(Cl)Cl (stereo not given in full) | – | – | – | > 10 | –
